Experimental findings from ChEMBL document CHEMBL1141487, “Alpha,Beta-cyclic-beta-benzamido hydroxamic acids: Novel oxaspiro[4.4]nonane templates for the discovery of potent, selective, orally bioavailable inhibitors of tumor necrosis factor-alpha converting enzyme (TACE)” (Bioorg Med Chem Lett, 2008) are described below.

Data set [1] addresses Disintegrin and metalloproteinase domain-containing protein 17 (Sus scrofa, UniProt O77636).
Data set [2] is described as follows: Apparent permeability across human Caco-2 cells. It counts as ADME, cell-based.
A short description of data set [3]: AUC in Sprague-Dawley rat at 5 mg/kg, iv. Type of data set: ADME, organism-based. Also on record: dose 5 mg/kg, route intravenous. Particulars: plasma. In a few lines: (§1)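 Sprague–Dawley rats dosed 5 mg/kg iv and 5 mg/kg orally as n-in-1 cassette. Plasma levels measured by LC/MS/MS.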
Data set [4] deals with 72 kDa type IV collagenase (Homo sapiens, UniProt P08253). Put plainly: Inhibition of MMP2.
72 kDa type IV collagenase, sequence (P08253 whole entry): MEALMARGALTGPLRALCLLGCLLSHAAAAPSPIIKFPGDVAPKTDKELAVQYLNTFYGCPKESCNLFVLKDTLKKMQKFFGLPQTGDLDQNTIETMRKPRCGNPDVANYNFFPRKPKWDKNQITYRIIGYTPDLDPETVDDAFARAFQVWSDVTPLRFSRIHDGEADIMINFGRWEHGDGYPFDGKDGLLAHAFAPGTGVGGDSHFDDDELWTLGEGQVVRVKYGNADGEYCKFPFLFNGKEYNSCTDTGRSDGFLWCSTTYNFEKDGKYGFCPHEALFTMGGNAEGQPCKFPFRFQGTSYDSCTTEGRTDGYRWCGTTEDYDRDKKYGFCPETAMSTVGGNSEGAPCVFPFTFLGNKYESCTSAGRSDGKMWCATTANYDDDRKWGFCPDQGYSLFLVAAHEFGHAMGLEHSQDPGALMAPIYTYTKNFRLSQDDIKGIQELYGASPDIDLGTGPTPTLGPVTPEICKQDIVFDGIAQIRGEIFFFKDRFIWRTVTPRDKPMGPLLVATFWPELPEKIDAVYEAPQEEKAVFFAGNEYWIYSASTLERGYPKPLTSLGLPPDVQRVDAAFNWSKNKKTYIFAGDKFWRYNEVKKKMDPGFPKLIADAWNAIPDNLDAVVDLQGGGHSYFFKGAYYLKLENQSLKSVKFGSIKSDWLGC
The nature of data set [5]: Half life in Sprague-Dawley rat at 5 mg/kg, iv. It counts as ADME, organism-based. Also on record: dose 5 mg/kg, route intravenous. Particulars: in vivo. Summed up: as §1
Data set [6] in a line: Bioavailability in Sprague-Dawley rat at 5 mg/kg, po. Type of data set: ADME, organism-based. The following applies: in vivo. Summed up: as §1
Data set [7] can be described thus: AUC in Sprague-Dawley rat at 5 mg/kg, po. Type of data set: ADME, organism-based. Also on record: dose 5 mg/kg, route oral. The following applies: plasma. Summed up: as §1
Data set [8] has as its target Matrix metalloproteinase-9 (Homo sapiens, UniProt P14780). Put plainly: Inhibition of MMP9.
Data set [9] is described as follows: Half life in Sprague-Dawley rat at 5 mg/kg, po. It counts as ADME, organism-based. Also on record: dose 5 mg/kg, route oral. Particulars: in vivo. In a few lines: as §1
A short description of data set [10]: Clearance in Sprague-Dawley rat at 5 mg/kg, iv. Type of data set: ADME, organism-based. Also on record: dose 5 mg/kg, route intravenous. The following applies: in vivo. Summed up: as §1
The target in a further data set is T1, Interstitial collagenase (Homo sapiens, UniProt P03956).
T1 sequence (P03956 whole entry): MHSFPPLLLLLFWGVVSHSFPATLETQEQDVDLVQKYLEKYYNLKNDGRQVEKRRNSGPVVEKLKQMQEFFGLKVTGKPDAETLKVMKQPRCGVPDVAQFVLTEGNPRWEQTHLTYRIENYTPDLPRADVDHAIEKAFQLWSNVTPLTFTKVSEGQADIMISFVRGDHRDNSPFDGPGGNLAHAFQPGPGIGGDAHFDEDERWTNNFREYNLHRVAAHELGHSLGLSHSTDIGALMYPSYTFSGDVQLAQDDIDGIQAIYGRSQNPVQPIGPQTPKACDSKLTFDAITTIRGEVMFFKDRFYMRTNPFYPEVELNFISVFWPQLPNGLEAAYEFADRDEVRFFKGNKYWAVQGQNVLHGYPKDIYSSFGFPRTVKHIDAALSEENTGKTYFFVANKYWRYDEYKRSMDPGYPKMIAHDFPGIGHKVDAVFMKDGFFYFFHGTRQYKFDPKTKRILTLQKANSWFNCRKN
Briefly: Inhibition of MMP1.

Data set [11] can be described thus: Tmax in Sprague-Dawley rat at 5 mg/kg, po. Also on record: dose 5 mg/kg, route oral. The following applies: in vivo. Type of data set: ADME, organism-based. In a few lines: as §1
The next data set has as its system Blood. Briefly: Inhibition of LPS-induced TNFalpha production in human whole blood. It counts as functional, tissue-based.
A short description of data set [12]: Volume of distribution at steady state in Sprague-Dawley rat at 5 mg/kg, iv. Type of data set: ADME, organism-based. Also on record: dose 5 mg/kg, route intravenous. Particulars: in vivo, read-out: Vdss. Summed up: as §1
Data set [13] can be described thus: Oral bioavailability in Beagle dog. It counts as ADME, organism-based, Canis lupus familiaris. The following applies: in vivo.
The species named for another data set is Mus musculus. Put plainly: Inhibition of LPS-induced TNFalpha production in mouse endotoxemia model after 1 hr. It counts as functional. Summed up:
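Mice given lipopolysaccharide together with graded oral gavage doses of inhibitor at t = 0 h. Animals euthanized 1 h post-dose and whole blood taken by cardiac puncture. TNF-α measured in plasma. ED50 calculated from the dose–response.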

Disintegrin and metalloproteinase domain-containing protein 17, sequence (O77636 whole entry, the tested form may be a part): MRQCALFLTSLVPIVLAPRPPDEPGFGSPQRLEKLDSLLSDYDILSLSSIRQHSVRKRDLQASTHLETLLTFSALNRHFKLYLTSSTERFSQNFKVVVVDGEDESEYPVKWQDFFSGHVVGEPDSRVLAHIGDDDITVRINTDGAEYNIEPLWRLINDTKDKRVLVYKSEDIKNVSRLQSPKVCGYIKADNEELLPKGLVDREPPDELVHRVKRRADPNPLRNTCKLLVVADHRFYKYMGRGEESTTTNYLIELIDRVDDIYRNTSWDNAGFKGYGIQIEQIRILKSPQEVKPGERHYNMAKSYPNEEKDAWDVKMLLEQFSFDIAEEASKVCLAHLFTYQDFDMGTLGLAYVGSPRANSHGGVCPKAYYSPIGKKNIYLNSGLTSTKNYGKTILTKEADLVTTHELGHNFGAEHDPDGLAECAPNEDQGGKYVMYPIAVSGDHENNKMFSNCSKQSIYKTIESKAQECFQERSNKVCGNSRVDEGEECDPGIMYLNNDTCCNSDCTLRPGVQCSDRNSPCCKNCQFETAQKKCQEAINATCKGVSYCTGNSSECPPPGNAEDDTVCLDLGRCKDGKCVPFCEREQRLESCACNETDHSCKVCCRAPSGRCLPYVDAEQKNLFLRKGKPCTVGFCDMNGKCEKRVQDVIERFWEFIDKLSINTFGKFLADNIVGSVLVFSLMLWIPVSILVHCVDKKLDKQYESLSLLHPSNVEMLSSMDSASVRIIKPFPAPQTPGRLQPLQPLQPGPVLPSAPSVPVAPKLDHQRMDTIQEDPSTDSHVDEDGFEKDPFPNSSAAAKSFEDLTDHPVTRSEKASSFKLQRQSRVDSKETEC
Matrix metalloproteinase-9, sequence (P14780 whole entry): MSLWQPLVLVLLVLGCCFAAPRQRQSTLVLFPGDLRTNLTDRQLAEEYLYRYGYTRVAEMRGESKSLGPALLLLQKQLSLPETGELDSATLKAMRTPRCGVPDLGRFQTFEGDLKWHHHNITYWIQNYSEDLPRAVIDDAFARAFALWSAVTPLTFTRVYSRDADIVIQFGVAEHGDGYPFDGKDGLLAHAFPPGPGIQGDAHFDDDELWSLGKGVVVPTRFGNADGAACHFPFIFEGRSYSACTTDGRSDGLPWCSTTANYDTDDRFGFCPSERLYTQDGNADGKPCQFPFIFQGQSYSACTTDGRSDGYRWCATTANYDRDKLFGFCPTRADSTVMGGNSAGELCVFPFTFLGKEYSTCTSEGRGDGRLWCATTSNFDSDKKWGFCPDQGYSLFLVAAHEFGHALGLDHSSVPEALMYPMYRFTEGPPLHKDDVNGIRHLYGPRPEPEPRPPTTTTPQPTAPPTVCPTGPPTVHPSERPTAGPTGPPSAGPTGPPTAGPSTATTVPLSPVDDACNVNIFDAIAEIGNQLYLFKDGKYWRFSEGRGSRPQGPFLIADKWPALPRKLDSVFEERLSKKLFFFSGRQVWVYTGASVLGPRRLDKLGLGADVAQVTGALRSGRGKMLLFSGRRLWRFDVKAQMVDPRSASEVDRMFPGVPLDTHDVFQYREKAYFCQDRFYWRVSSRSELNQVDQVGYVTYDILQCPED

For `Cc1cc(COc2ccc(C(=O)N[C@@H]3C[C@]4(CCCO4)C[C@@H]3C(=O)NO)cc2)c2ccccc2n1`, the IC50 in data set [1] is 1 nM; in the data set on Blood, 143 nM. Further, the Papp in [2] came to 1.5 ×10⁻⁶ cm/s. Also, the AUC worked out at 10.9 µM·h in data set [3] and 3.85 µM·h in data set [7]. Also, the inhibition constant Ki in [4] was 1920 nM; in data set [8], 1250 nM; at Interstitial collagenase, over 4950 nM. Further, the half-life was 6.9 h in data set [5] and 1.9 h in data set [9]. This compound yielded a bioavailability in [6] of 35%. For the same compound, in data set [10], the clearance is 13.3 mL/min/kg. In [11], the Tmax amounted to 0.25 h. In addition, in data set [12], the Vd turned out to be 1.4 L/kg.

On to `Cc1cc(COc2ccc(C(=O)N[C@@H]3C[C@@]4(CCCO4)C[C@@H]3C(=O)NO)cc2)c2ccccc2n1`, for which the results for the IC50 (in data set [1]; in the data set with Blood) were 1 nM and 108 nM, respectively. Also, the bioavailability in data set [13] was found to be 68%; in [6], 31%. For the same compound, the Papp in data set [2] is 5.7 ×10⁻⁶ cm/s. For the same compound, the AUC stood at 12.6 µM·h in data set [3] and 3.93 µM·h in data set [7]. The Ki is 1360 nM in data set [4], 1450 nM in data set [8] and over 4950 nM at Interstitial collagenase. In addition, the values for the half-life in data set [5] and in [9] were 4.2 h and 1.3 h, respectively. In data set [10], this compound gave a clearance of 11.7 mL/min/kg. In [11], the Tmax is 0.1 h. In the data set listed under Mus musculus, this compound returned an ED50 of 1 mg/kg. Further, in [12], the Vd came out at 0.3 L/kg.
